Measured values published in ChEMBL document CHEMBL1155998, “Design and synthesis of piperazinylpyrimidinones as novel selective 5-HT(2C) agonists” (Bioorg Med Chem Lett, 2009).
pEC50: −log10 of the molar value.

Assays:
[1] = target: T1, 5-hydroxytryptamine receptor 2C (Homo sapiens, UniProt P28335); experiment: Agonist activity at human recombinant 5HT2C receptor expressed in CHO K1 cells assessed as calcium mobilisation by FLIPR assay; format: functional, cell-based
T1 sequence (P28335 whole entry): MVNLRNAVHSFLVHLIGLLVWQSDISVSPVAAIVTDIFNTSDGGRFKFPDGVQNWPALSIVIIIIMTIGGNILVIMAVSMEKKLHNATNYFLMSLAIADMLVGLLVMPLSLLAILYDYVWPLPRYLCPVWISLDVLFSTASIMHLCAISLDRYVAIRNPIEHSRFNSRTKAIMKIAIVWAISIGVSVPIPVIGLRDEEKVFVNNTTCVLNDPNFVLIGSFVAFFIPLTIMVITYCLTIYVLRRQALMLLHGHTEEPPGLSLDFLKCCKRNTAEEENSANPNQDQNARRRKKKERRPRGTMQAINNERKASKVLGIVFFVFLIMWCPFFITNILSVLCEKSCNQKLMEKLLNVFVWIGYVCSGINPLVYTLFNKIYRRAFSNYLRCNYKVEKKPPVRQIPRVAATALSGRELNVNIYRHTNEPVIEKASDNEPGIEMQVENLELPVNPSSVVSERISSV
Method in brief: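 Recombinant CHO K1 cells expressing the human 5-HT2C receptor. Agonism was read as a fluorescent calcium mobilisation signal in a FLIPR assay. Values were reported as EC50 and Emax (%).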

[2] = target: T2, 5-hydroxytryptamine receptor 2C (Homo sapiens) (UniProt P28335); experiment: Agonist activity at human recombinant 5HT2C receptor transfected in CHO K1 cells assessed as calcium mobilisation at 10 uM by FLIPR assay relative to serotonin; format: functional, cell-based
T2 sequence (whole entry): T1 sequence (P28335 whole entry)
Method in brief: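 Recombinant CHO K1 cells stably expressing the human 5-HT2C receptor; agonist-induced calcium mobilisation read as a fluorescence signal on FLIPR. Potency reported as EC50 and efficacy as Emax (%).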

[3] = Lipophilicity, log Dof the compound at pH 7.4; format: physicochemical; settings: buffer
[4] = target: 5-hydroxytryptamine receptor 2A (Homo sapiens, UniProt P28223); experiment: Agonist activity at human recombinant 5HT2A receptor transfected in CHO K1 cells assessed as calcium mobilisation at 10 uM by FLIPR assay; format: functional, cell-based
Sequence of 5-hydroxytryptamine receptor 2A (P28223 whole entry): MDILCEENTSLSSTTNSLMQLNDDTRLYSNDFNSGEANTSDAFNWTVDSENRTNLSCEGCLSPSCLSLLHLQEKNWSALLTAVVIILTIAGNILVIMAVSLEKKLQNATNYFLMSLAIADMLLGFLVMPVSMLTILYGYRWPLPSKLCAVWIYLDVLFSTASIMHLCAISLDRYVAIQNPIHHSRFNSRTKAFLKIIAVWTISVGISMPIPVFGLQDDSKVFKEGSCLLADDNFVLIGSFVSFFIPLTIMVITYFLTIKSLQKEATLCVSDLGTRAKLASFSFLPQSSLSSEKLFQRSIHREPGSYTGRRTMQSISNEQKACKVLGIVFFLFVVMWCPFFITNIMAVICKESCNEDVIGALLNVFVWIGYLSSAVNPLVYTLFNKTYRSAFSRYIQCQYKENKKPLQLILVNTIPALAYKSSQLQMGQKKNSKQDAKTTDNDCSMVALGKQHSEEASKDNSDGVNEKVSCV
Method in brief: (§1)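 Recombinant cell-based systems expressing the human 5-HT2A or 5-HT2B receptor. Agonist response was read as calcium mobilisation by FLIPR, with test compound at 10 μM. Results were reported as % agonism.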

[5] = target: 5-hydroxytryptamine receptor 2B (Homo sapiens, UniProt P41595); experiment: Agonist activity at human recombinant 5HT2B receptor transfected in CHO K1 cells assessed as calcium mobilisation at 10 uM by FLIPR assay; format: functional, cell-based; method in brief: as §1
Sequence of 5-hydroxytryptamine receptor 2B (P41595 whole entry): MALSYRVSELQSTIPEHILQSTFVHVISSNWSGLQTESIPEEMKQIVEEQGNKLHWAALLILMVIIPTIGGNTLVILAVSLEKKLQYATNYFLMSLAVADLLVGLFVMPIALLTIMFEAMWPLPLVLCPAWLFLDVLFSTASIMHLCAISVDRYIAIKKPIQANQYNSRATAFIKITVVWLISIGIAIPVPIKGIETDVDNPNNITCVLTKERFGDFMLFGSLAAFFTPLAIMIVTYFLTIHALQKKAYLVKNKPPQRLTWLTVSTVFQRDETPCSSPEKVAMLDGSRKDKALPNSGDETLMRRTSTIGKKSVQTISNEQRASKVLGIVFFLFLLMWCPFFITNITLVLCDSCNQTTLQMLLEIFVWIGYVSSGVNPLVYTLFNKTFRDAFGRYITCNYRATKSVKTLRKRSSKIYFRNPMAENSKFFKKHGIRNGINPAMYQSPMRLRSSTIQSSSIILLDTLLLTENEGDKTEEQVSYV

[6] = Intrinsic clearance in human liver microsomes; format: ADME, Microsome
MDR1 (human) = experiment: Efflux ratio, permeability from basolateral to apical over apical to basolateral side in MDCK cells expressing human MDR1 gene; format: ADME, cell-based, Canis lupus familiaris; settings: dog

Cc1cc(=O)n(CCCOc2ccccc2F)c(N2CCNCC2)n1
pEC50 [1]: 7.11 | Emax [2]: 92% | logD [3]: 0.45 | Activity [4]: 39% | Activity [5]: 35%

Cn1c(COc2ccccc2C(F)(F)F)nc(N2CCNCC2)cc1=O
pEC50 [1]: 7.52 | Emax [2]: 72% | logD [3]: 1.4 | microsomal CLint [6]: 14 µL/min/mg

Cc1cc(=O)n(CCCOCc2ccccc2)c(N2CCNCC2)n1
pEC50 [1]: < 5.00

Cn1c(COc2cccc(C#N)c2)nc(N2CCNCC2)cc1=O
pEC50 [1]: 6.50 | Emax [2]: 63% | logD [3]: 0.3 | microsomal CLint [6]: < 7 µL/min/mg

Cn1c(COc2ccccc2Cl)nc(N2CCNCC2)cc1=O
pEC50 [1]: 7.14 | Emax [2]: 61% | logD [3]: 0.8 | microsomal CLint [6]: 11 µL/min/mg

Cn1c(COc2ccc(Cl)cc2)nc(N2CCNCC2)cc1=O
pEC50 [1]: < 5.00 | logD [3]: 0.8 | microsomal CLint [6]: < 7 µL/min/mg

Cn1c(COc2cccc(Cl)c2)nc(N2CCNCC2)cc1=O
pEC50 [1]: 6.31 | Emax [2]: 66% | logD [3]: 1 | microsomal CLint [6]: < 7 µL/min/mg

Cc1ccc(F)cc1OCc1nc(N2CCNCC2)cc(=O)n1C
pEC50 [1]: 7.34 | Emax [2]: 84% | logD [3]: 1 | microsomal CLint [6]: < 7 µL/min/mg

Cc1cc(=O)n(CCCOc2ccc(Cl)cc2)c(N2CCNCC2)n1
pEC50 [1]: 6.05 | Emax [2]: 91%

Cc1cc(=O)n(CCCOc2ccccc2)c(N2CCNCC2)n1
pEC50 [1]: 5.99 | Emax [2]: 77% | logD [3]: 0.7 | efflux ratio (MDR1 (human)): 1.6 | microsomal CLint [6]: 26 µL/min/mg | Activity [4]: 44% | Activity [5]: 57%

Cc1cc(=O)n(CCCOc2ccccc2)c(N2CCNC[C@H]2C)n1
pEC50 [1]: 6.79 | Emax [2]: 84% | logD [3]: 0.9 | microsomal CLint [6]: 16 µL/min/mg

Cc1cc(=O)n(CCCOc2cccc(Cl)c2)c(N2CCNCC2)n1
pEC50 [1]: 6.58 | Emax [2]: 86% | logD [3]: 1.2

Cc1cc(=O)n(CCCOc2ccc(F)cc2)c(N2CCNCC2)n1
pEC50 [1]: < 5.00 | logD [3]: 0.7

Cc1cc(=O)n(CCCOc2cccc(F)c2)c(N2CCNCC2)n1
pEC50 [1]: < 5.00 | logD [3]: 0.8

Cn1c(CCc2ccccc2)nc(N2CCNCC2)cc1=O
pEC50 [1]: 6.56 | Emax [2]: 43% | logD [3]: 0.6 | efflux ratio (MDR1 (human)): 3.4 | microsomal CLint [6]: < 7 µL/min/mg | Activity [4]: 13% | Activity [5]: < 5%

CCn1c(COc2cccc(C#N)c2)nc(N2CCNCC2)cc1=O
pEC50 [1]: 6.95 | Emax [2]: 77% | logD [3]: 0.4 | microsomal CLint [6]: < 7 µL/min/mg

C[C@@H]1CNCCN1c1cc(=O)n(C)c(CCc2ccccc2Cl)n1
pEC50 [1]: 7.68 | Emax [2]: 46% | logD [3]: 1.6 | efflux ratio (MDR1 (human)): 3.1 | microsomal CLint [6]: 24 µL/min/mg | Activity [4]: 27% | Activity [5]: < 5%

CCn1c(COc2cc(F)ccc2Cl)nc(N2CCNCC2)cc1=O
pEC50 [1]: 6.99 | Emax [2]: 46% | logD [3]: 1.4 | microsomal CLint [6]: < 7 µL/min/mg

Cn1c(COc2cc(F)ccc2Cl)nc(N2CCNCC2)cc1=O
pEC50 [1]: 6.44 | Emax [2]: 48% | logD [3]: 1 | microsomal CLint [6]: < 7 µL/min/mg

Cc1ccccc1CCc1nc(N2CCNC[C@H]2C)cc(=O)n1C
pEC50 [1]: 7.59 | Emax [2]: 59% | logD [3]: 1.4 | efflux ratio (MDR1 (human)): 3.5 | microsomal CLint [6]: 18 µL/min/mg | Activity [4]: 50% | Activity [5]: < 5%

Cc1cc(=O)n(CCCc2ccccc2)c(N2CCNCC2)n1
pEC50 [1]: < 5.00

Cc1ccc(Cl)cc1OCc1nc(N2CCNCC2)cc(=O)n1C
pEC50 [1]: 6.80 | Emax [2]: 84% | logD [3]: 1.5 | microsomal CLint [6]: < 7 µL/min/mg

CCn1c(CCc2ccccc2Cl)nc(N2CCNCC2)cc1=O
pEC50 [1]: 7.68 | Emax [2]: 50% | logD [3]: 1.9 | efflux ratio (MDR1 (human)): 4.3 | microsomal CLint [6]: 30 µL/min/mg | Activity [4]: 16% | Activity [5]: < 5%

C[C@@H]1CNCCN1c1cc(=O)n(C)c(CCc2ccccc2)n1
pEC50 [1]: 6.58 | Emax [2]: 50% | logD [3]: 1 | microsomal CLint [6]: < 7 µL/min/mg | Activity [4]: 58% | Activity [5]: < 5%

Cn1c(CCc2cccc(Cl)c2)nc(N2CCNCC2)cc1=O
pEC50 [1]: 7.02 | Emax [2]: 59% | logD [3]: 1.2 | efflux ratio (MDR1 (human)): 4 | microsomal CLint [6]: < 7 µL/min/mg | Activity [4]: 57% | Activity [5]: < 5%

Cn1c(COc2ccc(C(F)(F)F)cc2)nc(N2CCNCC2)cc1=O
pEC50 [1]: < 5.00 | logD [3]: 1.1 | microsomal CLint [6]: 8 µL/min/mg

C[C@@H]1CNCCN1c1ccc(=O)n(CCOc2ccccc2C(F)(F)F)n1
pEC50 [1]: 7.33 | Emax [2]: 45% | logD [3]: 1.4 | efflux ratio (MDR1 (human)): 3.4 | microsomal CLint [6]: 15 µL/min/mg | Activity [4]: 50% | Activity [5]: < 10%

Cc1cc(=O)n(CCCOc2ccccc2Cl)c(N2CCNCC2)n1
pEC50 [1]: 7.25 | Emax [2]: 83% | logD [3]: 1 | microsomal CLint [6]: 27 µL/min/mg | Activity [4]: 58% | Activity [5]: 46%

Cn1c(N2CCNCC2)nc(CCc2cccc(Cl)c2)cc1=O
pEC50 [1]: < 5.00 | logD [3]: 1.3 | microsomal CLint [6]: < 7 µL/min/mg

Cc1ccccc1OCc1nc(N2CCNCC2)cc(=O)n1C
pEC50 [1]: 6.64 | Emax [2]: 60% | logD [3]: 0.8 | microsomal CLint [6]: < 7 µL/min/mg

C[C@@H]1CNCCN1c1cc(=O)n(C)c(CCc2cccc(Cl)c2)n1
pEC50 [1]: 7.59 | Emax [2]: 59% | logD [3]: 1.6 | efflux ratio (MDR1 (human)): 3.7 | microsomal CLint [6]: < 10 µL/min/mg | Activity [4]: 76% | Activity [5]: 13%

C[C@@H]1CNCCN1c1cc(=O)n(C)c(CCc2ccccc2C(F)(F)F)n1
pEC50 [1]: 7.19 | Emax [2]: 59% | logD [3]: 1.8 | microsomal CLint [6]: 29 µL/min/mg | Activity [4]: 45% | Activity [5]: 6%

Cn1c(COc2cccc(C(F)(F)F)c2)nc(N2CCNCC2)cc1=O
pEC50 [1]: 6.31 | Emax [2]: 49% | logD [3]: 1.3
